One may read the GI50 as the concentration that inhibits growth by half. A low value points to more potent growth inhibition. Usually TGI stands for the concentration giving total growth inhibition. As usually defined, the LC50 is the concentration that kills 50% of the test population. A lower LC50 goes with greater toxicity.

Each structure is given as a SMILES string.

Consider three molecules from ChEMBL document CHEMBL1154838, “Stolonoxides E and F, cytotoxic metabolites from the marine ascidian Stolonica socialis” (2010).

Holding throughout (format): functional
One experiment deals with MDA-MB-231. In words: Cytotoxicity against human MDA-MB-231 cells after 72 hrs by SRB assay. As to conditions: MDA-MB-231, 72 h; for CC50: read-out: LC50 (the source's name). The essentials: (§1)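 Cells kept in RPMI with 10% fetal calf serum, 2 mM L-glutamine, 100 U/mL penicillin/streptomycin, 37 °C, 5% CO2. Triplicate cultures exposed 72 h to 10 concentrations, 10 to 0.0026 µg/mL. Fixed in 1% glutaraldehyde 15 min, stained with 0.4% SRB 30 min at room temperature, extracted in 10 mM trizma base, absorbance read at 490 nm. GI50 from NCI algorithm, corrected for starting cell count. Doxorubicin positive control, DMSO vehicle.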
For orientation: In SRB staining, fixed cells bind dye roughly in proportion to their protein.

The subject of the next experiment is A549. As to the kind of experiment: Cytotoxicity against human A549 cells after 72 hrs by SRB assay. As to conditions: A549, 72 h. An outline of the steps:
as §1

The next experiment concerns HT-29. In words: Cytotoxicity against human HT-29 cells after 72 hrs by SRB assay. As to conditions: HT-29, 72 h. An outline of the steps:
as §1

For `O=C(O)C[C@@H]1CC[C@@H]([C@H]2CC[C@H](CCCCCCC3\C=C/C=C\C=C/C3)O2)OO1` (stereo not given in full) [STOLONOXIDE F], in the experiment on MDA-MB-231, halving of growth (GI50) required 4.7 µM, the TGI worked out at 5.44 µM and the CC50 was 6.18 µM. Moreover, in the experiment with A549, the GI50 came out at 5.44 µM, the median lethal concentration (LC50) worked out at 6.67 µM and net growth stopped (TGI) at 5.93 µM. In the experiment with HT-29, this molecule yielded a 50% growth inhibitory concentration (GI50) of 2.72 µM, an LC50 (concentration killing 50% of starting cells) of 3.71 µM and a total growth inhibition concentration (TGI) of 3.21 µM.
`COc1cccc2c1C(=O)c1c(O)c3c(c(O)c1C2=O)C[C@@](O)(C(=O)CO)C[C@@H]3O[C@H]1C[C@H](N)[C@H](O)[C@H](C)O1` [DOXORUBICIN]: in the experiment on MDA-MB-231, the concentration for 50% growth inhibition (GI50) came out at 0.038 µM, the TGI was found to be 0.31 µM and the CC50 is 2.41 µM. In the experiment with A549, this molecule registered a GI50 of 0.062 µM and a concentration for total growth inhibition (TGI) of 0.26 µM. In the experiment with HT-29, this molecule registered a GI50 of 0.066 µM and a TGI of 0.4 µM.
Take `O=C(O)C[C@@H]1CC[C@@H]([C@@H]2CC[C@@H](CCCCCCC3\C=C/C=C\C=C/C3)O2)OO1` (stereo not given in full) [STOLONOXIDE E]: in the experiment with MDA-MB-231, the GI50 came to 4.94 µM, the TGI was found to be 5.44 µM and the CC50 was determined as 6.18 µM. Further, in the experiment with A549, the GI50 was 7.91 µM, the LC50 was 8.65 µM and net growth stopped (TGI) at 8.16 µM. In the experiment with HT-29, this molecule yielded a concentration for 50% growth inhibition (GI50) of 3.96 µM, an LC50 (concentration killing 50% of starting cells) of 6.67 µM and a total growth inhibition concentration (TGI) of 5.19 µM.
